In ChEMBL document CHEMBL1153560, “In vitro activities of doripenem and six comparator drugs against 423 aerobic and anaerobic bacterial isolates from infected diabetic foot wounds” (2008):
In brackets after ≈: the same amount, converted by molar mass.

Legend:
Assay type in all cases: functional
[Clostridium] innocuum = Antibacterial activity against Clostridium innocuum isolated from patient with diabetic foot infection assessed as percent resistant isolates after 44 to 48 hrs by agar dilution method
Summary of the method: (§1)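 Agar dilution per CLSI M11-A7. Twofold drug dilutions made on the test day and added to molten agar. Replicator-applied inoculum of 10^5 CFU/spot. Drug-free control plates inoculated before and after each drug set. Incubation at 37°C for 44 to 48 h, anaerobic chamber. MIC taken as the lowest concentration giving no growth or a marked change in growth versus controls.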

[1] = test system: Corynebacterium urealyticum; experiment: Antibacterial activity against Corynebacterium urealyticum isolated from patient with diabetic foot infection after 48 hrs by broth microdilution method
Summary of the method: (§2)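 Isolates were subcultured on Trypticase soy blood agar. Broth microdilution used cation-adjusted Mueller-Hinton broth with lysed horse blood, in-house trays of twofold drug dilutions stored at −70°C. Colonies from overnight growth gave a final inoculum of about 5 × 10^5 CFU/ml. Trays were read after 18 to 24 h at 37°C, up to 48 h for some strains.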

Anaerococcus tetradius = experiment: Antibacterial activity against Anaerococcus tetradius isolated from patient with diabetic foot infection after 44 to 48 hrs by agar dilution method
Summary of the method: (§3)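 CLSI M11-A7 agar dilution: serial twofold drug dilutions made on the test day and added to molten agar. Spots of 10^5 CFU were applied by replicator, with drug-free control plates inoculated before and after each set. Incubation was 44 to 48 h at 37°C in an anaerobic chamber. MIC was the lowest concentration giving no growth or a marked change in growth versus controls.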

Proteus mirabilis [2] = experiment: Antibacterial activity against Proteus mirabilis isolated from patient with diabetic foot infection after 18 to 24 hrs by broth microdilution method
Summary of the method: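 Isolates were subcultured on Trypticase soy blood agar and tested by broth microdilution in cation-adjusted Mueller-Hinton broth. In-house trays of twofold drug dilutions were stored at −70°C. Overnight colonies gave a final inoculum of about 5 × 10^5 CFU/ml. Plates were read after 18 to 24 h at 37°C.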

[3] = test system: Staphylococcus lugdunensis; experiment: Antibacterial activity against Staphylococcus lugdunensis isolated from patient with diabetic foot infection assessed as percent resistant isolates after 18 to 24 hrs by broth microdilution method
Summary of the method: (§4)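 Aerobes subcultured on Trypticase soy blood agar, then broth microdilution in cation-adjusted Mueller-Hinton broth. Trays prepared in-house with twofold dilutions and stored at −70°C. Overnight colonies suspended to about 5 × 10^5 CFU/ml final. Read after 18 to 24 h at 37°C. QC strains included S. aureus ATCC 29213 and E. coli ATCC 25922.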

Enterobacter cloacae = experiment: Antibacterial activity against Enterobacter cloacae isolated from patient with diabetic foot infection assessed as percent resistant isolates after 18 to 24 hrs by broth microdilution method; summary of the method: as §4
Parabacteroides merdae = experiment: Antibacterial activity against Parabacteroides merdae isolated from patient with diabetic foot infection after 44 to 48 hrs by agar dilution method; summary of the method: as §3
Finegoldia magna = experiment: Antibacterial activity against Finegoldia magna isolated from patient with diabetic foot infection after 44 to 48 hrs by agar dilution method; summary of the method: as §3
Bacteroides uniformis [4] = experiment: Antibacterial activity against Bacteroides uniformis isolated from patient with diabetic foot infection after 44 to 48 hrs by agar dilution method; summary of the method: as §3
[5] = test system: Bacteroides thetaiotaomicron; experiment: Antibacterial activity against Bacteroides thetaiotaomicron isolated from patient with diabetic foot infection after 44 to 48 hrs by agar dilution method; summary of the method: as §3
Lacrimispora sphenoides [6] = experiment: Antibacterial activity against Clostridium sphenoides isolated from patient with diabetic foot infection assessed as percent resistant isolates after 44 to 48 hrs by agar dilution method; summary of the method: as §1
[7] = test system: Clostridium malenominatum; experiment: Antibacterial activity against Clostridium malenominatum isolated from patient with diabetic foot infection assessed as percent resistant isolates after 44 to 48 hrs by agar dilution method; summary of the method: as §1
Porphyromonas somerae = experiment: Antibacterial activity against Porphyromonas somerae isolated from patient with diabetic foot infection after 44 to 48 hrs by agar dilution method; summary of the method: as §3
Klebsiella aerogenes = experiment: Antibacterial activity against Enterobacter aerogenes isolated from patient with diabetic foot infection assessed as percent resistant isolates after 18 to 24 hrs by broth microdilution method; summary of the method: as §4
Bacteroides uniformis [8] = experiment: Antibacterial activity against Bacteroides uniformis isolated from patient with diabetic foot infection assessed as percent resistant isolates after 44 to 48 hrs by agar dilution method; summary of the method: as §1
Corynebacterium accolens = experiment: Antibacterial activity against Corynebacterium accolens isolated from patient with diabetic foot infection after 48 hrs by broth microdilution method; summary of the method: as §2
Staphylococcus aureus = experiment: Antibacterial activity against methicillin-sensitive Staphylococcus aureus isolated from patient with diabetic foot infection after 18 to 24 hrs by broth microdilution method
Summary of the method: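 Subcultured on Trypticase soy blood agar, then broth microdilution in cation-adjusted Mueller-Hinton broth. Trays were made in-house with serial twofold drug dilutions and stored at −70°C. Inoculum was colonies from overnight growth, final approximately 5 × 10^5 CFU/ml. MIC was read after 18 to 24 h at 37°C. QC strains: S. aureus ATCC 29213 and E. coli ATCC 25922.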

Bacteroides fragilis = experiment: Antibacterial activity against Bacteroides fragilis isolated from patient with diabetic foot infection after 44 to 48 hrs by agar dilution method; summary of the method: as §3
[9] = test system: Corynebacterium minutissimum; experiment: Antibacterial activity against Corynebacterium minutissimum isolated from patient with diabetic foot infection after 48 hrs by broth microdilution method; summary of the method: as §2
Anaerococcus prevotii = experiment: Antibacterial activity against Anaerococcus prevotii isolated from patient with diabetic foot infection assessed as percent resistant isolates after 44 to 48 hrs by agar dilution method; summary of the method: as §1
Lacrimispora sphenoides [10] = experiment: Antibacterial activity against Clostridium sphenoides isolated from patient with diabetic foot infection after 44 to 48 hrs by agar dilution method; summary of the method: as §3
Bacteroides ovatus = experiment: Antibacterial activity against Bacteroides ovatus isolated from patient with diabetic foot infection assessed as percent resistant isolates after 44 to 48 hrs by agar dilution method; summary of the method: as §1
Clostridium perfringens = experiment: Antibacterial activity against Clostridium perfringens isolated from patient with diabetic foot infection after 44 to 48 hrs by agar dilution method; summary of the method: as §1
[11] = test system: Clostridium malenominatum; experiment: Antibacterial activity against Clostridium malenominatum isolated from patient with diabetic foot infection after 44 to 48 hrs by agar dilution method; summary of the method: as §3
Proteus mirabilis [12] = experiment: Antibacterial activity against Proteus mirabilis isolated from patient with diabetic foot infection assessed as percent resistant isolates after 18 to 24 hrs by broth microdilution method; summary of the method: as §4
[13] = test system: Corynebacterium amycolatum; experiment: Antibacterial activity against Corynebacterium amycolatum isolated from patient with diabetic foot infection assessed as percent resistant isolates after 48 hrs by broth microdilution method
Summary of the method: (§5)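 Isolates subcultured on Trypticase soy blood agar. Broth microdilution in cation-adjusted Mueller-Hinton broth with lysed horse blood, using in-house twofold dilution trays stored at −70°C. Inoculum from overnight colonies at about 5 × 10^5 CFU/ml final. Read after 18 to 24 h at 37°C, up to 48 h for some Corynebacterium strains.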

[14] = test system: Corynebacterium urealyticum; experiment: Antibacterial activity against Corynebacterium urealyticum isolated from patient with diabetic foot infection assessed as percent resistant isolates after 48 hrs by broth microdilution method; summary of the method: as §5

Compound: C[C@@H](O)[C@H]1C(=O)N2C(C(=O)O)=C(S[C@@H]3CN[C@H](C(=O)Nc4cccc(C(=O)O)c4)C3)[C@H](C)[C@H]12 [ERTAPENEM]
- Activity ([Clostridium] innocuum): 0%
- MIC50 [1]: 1 µg/mL (≈ 2.1 µM)
- MIC90 [1]: 32 µg/mL (≈ 67.3 µM)
- MIC50 (Anaerococcus tetradius): 0.125 µg/mL (≈ 0.263 µM)
- MIC90 (Anaerococcus tetradius): 0.25 µg/mL (≈ 0.526 µM)
- MIC50 (Proteus mirabilis [2]): ≤ 0.015 µg/mL
- MIC90 (Proteus mirabilis [2]): 0.25 µg/mL (≈ 0.526 µM)
- Activity [3]: 0%
- Activity (Enterobacter cloacae): 0%
- MIC50 (Parabacteroides merdae): 1 µg/mL (≈ 2.1 µM)
- MIC90 (Parabacteroides merdae): 2 µg/mL (≈ 4.21 µM)
- MIC50 (Finegoldia magna): 0.06 µg/mL (≈ 0.126 µM)
- MIC90 (Finegoldia magna): 0.125 µg/mL (≈ 0.263 µM)
- MIC50 (Bacteroides uniformis [4]): 1 µg/mL (≈ 2.1 µM)
- MIC90 (Bacteroides uniformis [4]): 2 µg/mL (≈ 4.21 µM)
- MIC50 [5]: 1 µg/mL (≈ 2.1 µM)
- MIC90 [5]: 2 µg/mL (≈ 4.21 µM)
- Activity (Lacrimispora sphenoides [6]): 0%
- Activity [7]: 0%
- MIC50 (Porphyromonas somerae): ≤ 0.015 µg/mL
- MIC90 (Porphyromonas somerae): 0.06 µg/mL (≈ 0.126 µM)
- Activity (Klebsiella aerogenes): 0%
- Activity (Bacteroides uniformis [8]): 0%
- MIC50 (Corynebacterium accolens): 0.5 µg/mL (≈ 1.05 µM)
- MIC90 (Corynebacterium accolens): 1 µg/mL (≈ 2.1 µM)
- MIC50 (Staphylococcus aureus): 0.125 µg/mL (≈ 0.263 µM)
- MIC90 (Staphylococcus aureus): 0.25 µg/mL (≈ 0.526 µM)
- MIC50 (Bacteroides fragilis): 0.25 µg/mL (≈ 0.526 µM)
- MIC90 (Bacteroides fragilis): 1 µg/mL (≈ 2.1 µM)
- MIC50 [9]: 1 µg/mL (≈ 2.1 µM)
- MIC90 [9]: 32 µg/mL (≈ 67.3 µM)
- Activity (Anaerococcus prevotii): 0%
- MIC50 (Lacrimispora sphenoides [10]): 0.25 µg/mL (≈ 0.526 µM)
- MIC90 (Lacrimispora sphenoides [10]): 2 µg/mL (≈ 4.21 µM)
- Activity (Bacteroides ovatus): 0%
- MIC50 (Clostridium perfringens): 0.06 µg/mL (≈ 0.126 µM)
- MIC90 (Clostridium perfringens): 0.125 µg/mL (≈ 0.263 µM)
- MIC50 [11]: 0.25 µg/mL (≈ 0.526 µM)
- MIC90 [11]: 2 µg/mL (≈ 4.21 µM)
- Activity (Proteus mirabilis [12]): 0%

Compound: C[C@@H](O)[C@H]1C(=O)N2C(C(=O)O)=C(SCCNC=N)C[C@H]12 [IMIPENEM ANHYDROUS]
- Activity ([Clostridium] innocuum): 0%
- MIC50 [1]: 0.25 µg/mL (≈ 0.835 µM)
- MIC90 [1]: 32 µg/mL (≈ 107 µM)
- Activity [13]: 7%
- MIC50 (Anaerococcus tetradius): ≤ 0.015 µg/mL
- MIC90 (Anaerococcus tetradius): 0.03 µg/mL (≈ 0.1 µM)
- MIC50 (Proteus mirabilis [2]): 0.5 µg/mL (≈ 1.67 µM)
- MIC90 (Proteus mirabilis [2]): 4 µg/mL (≈ 13.4 µM)
- Activity [3]: 0%
- Activity (Enterobacter cloacae): 0%
- MIC50 (Parabacteroides merdae): 0.5 µg/mL (≈ 1.67 µM)
- MIC90 (Parabacteroides merdae): 1 µg/mL (≈ 3.34 µM)
- MIC50 (Finegoldia magna): 0.03 µg/mL (≈ 0.1 µM)
- MIC90 (Finegoldia magna): 0.06 µg/mL (≈ 0.2 µM)
- MIC50 (Bacteroides uniformis [4]): 0.5 µg/mL (≈ 1.67 µM)
- MIC90 (Bacteroides uniformis [4]): 1 µg/mL (≈ 3.34 µM)
- MIC50 [5]: 0.5 µg/mL (≈ 1.67 µM)
- MIC90 [5]: 1 µg/mL (≈ 3.34 µM)
- Activity (Lacrimispora sphenoides [6]): 0%
- Activity [7]: 0%
- Activity [14]: 30%
- MIC50 (Porphyromonas somerae): < 0.015 µg/mL
- MIC90 (Porphyromonas somerae): ≤ 0.015 µg/mL
- Activity (Klebsiella aerogenes): 0%
- Activity (Bacteroides uniformis [8]): 0%
- MIC50 (Corynebacterium accolens): 0.03 µg/mL (≈ 0.1 µM)
- MIC90 (Corynebacterium accolens): 0.125 µg/mL (≈ 0.418 µM)
- MIC50 (Staphylococcus aureus): ≤ 0.015 µg/mL
- MIC90 (Staphylococcus aureus): 0.03 µg/mL (≈ 0.1 µM)
- MIC50 (Bacteroides fragilis): 0.125 µg/mL (≈ 0.418 µM)
- MIC90 (Bacteroides fragilis): 0.125 µg/mL (≈ 0.418 µM)
- MIC50 [9]: 0.25 µg/mL (≈ 0.835 µM)
- MIC90 [9]: 32 µg/mL (≈ 107 µM)
- Activity (Anaerococcus prevotii): 0%
- MIC50 (Lacrimispora sphenoides [10]): 0.25 µg/mL (≈ 0.835 µM)
- MIC90 (Lacrimispora sphenoides [10]): 2 µg/mL (≈ 6.68 µM)
- Activity (Bacteroides ovatus): 0%
- MIC50 (Clostridium perfringens): 0.06 µg/mL (≈ 0.2 µM)
- MIC90 (Clostridium perfringens): 0.125 µg/mL (≈ 0.418 µM)
- MIC50 [11]: 0.25 µg/mL (≈ 0.835 µM)
- MIC90 [11]: 2 µg/mL (≈ 6.68 µM)
- Activity (Proteus mirabilis [12]): 0%

Compound: Cc1ncc([N+](=O)[O-])n1CCO [METRONIDAZOLE]
- Activity ([Clostridium] innocuum): 0%
- MIC50 (Anaerococcus tetradius): 0.5 µg/mL (≈ 2.92 µM)
- MIC90 (Anaerococcus tetradius): 1 µg/mL (≈ 5.84 µM)
- MIC50 (Parabacteroides merdae): 0.5 µg/mL (≈ 2.92 µM)
- MIC90 (Parabacteroides merdae): 1 µg/mL (≈ 5.84 µM)
- MIC50 (Finegoldia magna): 0.5 µg/mL (≈ 2.92 µM)
- MIC90 (Finegoldia magna): 1 µg/mL (≈ 5.84 µM)
- MIC50 (Bacteroides uniformis [4]): 0.5 µg/mL (≈ 2.92 µM)
- MIC90 (Bacteroides uniformis [4]): 1 µg/mL (≈ 5.84 µM)
- MIC50 [5]: 0.5 µg/mL (≈ 2.92 µM)
- MIC90 [5]: 1 µg/mL (≈ 5.84 µM)
- Activity (Lacrimispora sphenoides [6]): 0%
- Activity [7]: 0%
- MIC50 (Porphyromonas somerae): 0.05 µg/mL (≈ 0.292 µM)
- MIC90 (Porphyromonas somerae): 0.25 µg/mL (≈ 1.46 µM)
- Activity (Bacteroides uniformis [8]): 0%
- MIC50 (Bacteroides fragilis): 0.5 µg/mL (≈ 2.92 µM)
- MIC90 (Bacteroides fragilis): 1 µg/mL (≈ 5.84 µM)
- Activity (Anaerococcus prevotii): 0%
- MIC50 (Lacrimispora sphenoides [10]): 0.125 µg/mL (≈ 0.73 µM)
- MIC90 (Lacrimispora sphenoides [10]): 0.25 µg/mL (≈ 1.46 µM)
- Activity (Bacteroides ovatus): 0%
- MIC50 (Clostridium perfringens): 1 µg/mL (≈ 5.84 µM)
- MIC90 (Clostridium perfringens): 1 µg/mL (≈ 5.84 µM)
- MIC50 [11]: 0.125 µg/mL (≈ 0.73 µM)
- MIC90 [11]: 0.25 µg/mL (≈ 1.46 µM)
